Assay results: ChEMBL document CHEMBL1165950, “Design and synthesis of new potent anticancer pyrazoles with high FLT3 kinase inhibitory selectivity” (Bioorg Med Chem, 2010)

Experiments:
Type in all cases: functional
HCC 2998 [1] = assay: Cytotoxicity against human HCC2998 cells assessed as cell growth at 0.01 uM after 48 hrs by sulforhodamine B assay; settings: HCC 2998, 48 h, read-out: Activity
TK-10 = assay: Growth inhibition of human TK10 cells after 48 hrs by sulforhodamine B assay; settings: TK-10, 48 h; for CC50: read-out: LC50 (the source's name)
How it was run: (§1)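 NCI 60-cell screen, five-dose mode. Cells grown in RPMI 1640 with 5% FBS and 2 mM L-glutamine and plated at 5000-40,000 cells/well according to doubling time. After 24 h preincubation, a Tz plate was TCA-fixed. Five concentrations (10-fold or 1/2 log dilutions) were applied for 48 h at 37 °C. SRB staining read at 515 nm. IC50 taken from [(Ti-Tz)/(C-Tz)]×100 = 50.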

A549 [2] = assay: Cytotoxicity against human A549 cells assessed as cell growth at 0.01 uM after 48 hrs by sulforhodamine B assay; settings: A549, 48 h, read-out: Activity
How it was run: (§2)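 NCI-60 five-dose screen. Cells were grown in RPMI 1640 with 5% FBS and 2 mM L-glutamine, plated at 5000–40,000 cells/well and preincubated for 24 h. Time-zero plates were TCA-fixed. DMSO-solubilized drug was added at five concentrations (10-fold or ½-log serial dilutions) for 48 h at 37 °C, 5% CO2. Cells were TCA-fixed, stained with 0.4% SRB and read at 515 nm. Percent growth used time-zero, control and test absorbances.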

SW-620 [3] = assay: Growth inhibition of human SW620 cells after 48 hrs by sulforhodamine B assay; settings: SW-620, 48 h; for CC50: read-out: LC50 (the source's name); how it was run: as §1
SW-620 [4] = assay: Cytotoxicity against human SW620 cells assessed as cell growth at 10 uM after 48 hrs by sulforhodamine B assay; settings: SW-620, 48 h, read-out: Activity
SNB-19 = assay: Cytotoxicity against human SNB19 cells assessed as cell growth at 0.01 uM after 48 hrs by sulforhodamine B assay; settings: SNB-19, 48 h, read-out: Activity
HOP-92 [5] = assay: Cytotoxicity against human HOP92 cells assessed as cell growth at 100 nM after 48 hrs by sulforhodamine B assay; settings: HOP-92, 48 h, read-out: Activity
SW-620 [6] = assay: Cytotoxicity against human SW620 cells assessed as cell growth at 100 nM after 48 hrs by sulforhodamine B assay; settings: SW-620, 48 h, read-out: Activity
HCT-15 = assay: Cytotoxicity against human HCT15 cells assessed as cell growth at 10 uM; settings: read-out: Activity
How it was run: (§3)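 Single-dose NCI-60 screen at 10 µM. Cells were grown in RPMI 1640 with 5% FBS and 2 mM L-glutamine, then treated for 48 h at 37 °C. Protein was measured by SRB staining with absorbance at 515 nm. Percentage growth was recorded, and inhibition percentage was calculated as 100 minus growth percentage.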

UACC-257 = assay: Cytotoxicity against human UACC257 cells assessed as cell growth at 10 uM after 48 hrs by sulforhodamine B assay; settings: UACC-257, 48 h, read-out: Activity
EKVX [7] = assay: Cytotoxicity against human EKVX cells assessed as cell growth at 100 nM after 48 hrs by sulforhodamine B assay; settings: read-out: Activity
[8] = Cytotoxicity against human RPMI8266 cells assessed as cell growth at 1 uM after 48 hrs by sulforhodamine B assay; settings: read-out: Activity
EKVX [9] = assay: Cytotoxicity against human EKVX cells assessed as cell growth at 10 uM; settings: read-out: Activity; how it was run: as §3
HL-60(TB) = assay: Cytotoxicity against human HL-60(TB) cells assessed as cell growth at 10 uM; settings: read-out: Activity
How it was run: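 NCI 60-cell panel screen at a single concentration of 10 µM. Cells are grown in RPMI 1640 with 5% FBS and 2 mM L-glutamine and read by SRB protein staining at 515 nm. Percent growth is measured relative to time-zero and untreated controls; inhibition % is 100 minus growth %.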

KM12 [10] = assay: Cytotoxicity against human KM12 cells assessed as cell growth at 100 nM after 48 hrs by sulforhodamine B assay; settings: KM12, 48 h, read-out: Activity
MOLT-4 = assay: Cytotoxicity against human MOLT4 cells assessed as cell growth at 100 nM after 48 hrs by sulforhodamine B assay; settings: MOLT-4, 48 h, read-out: Activity
SK-MEL-5 [11] = assay: Cytotoxicity against human SK-MEL-5 cells assessed as cell growth at 0.001 uM after 48 hrs by sulforhodamine B assay; settings: SK-MEL-5, 48 h, read-out: Activity
UACC-62 [12] = assay: Cytotoxicity against human UACC62 cells assessed as cell growth at 0.001 uM after 48 hrs by sulforhodamine B assay; settings: UACC-62, 48 h, read-out: Activity
BT-549 = assay: Cytotoxicity against human BT549 cells assessed as cell growth at 10 uM; settings: read-out: Activity; how it was run: as §3
UACC-62 [13] = assay: Cytotoxicity against human UACC62 cells assessed as cell growth at 0.01 uM after 48 hrs by sulforhodamine B assay; settings: UACC-62, 48 h, read-out: Activity
NCI-H322M = assay: Cytotoxicity against human NCI-H322M cells assessed as cell growth at 10 uM after 48 hrs by sulforhodamine B assay; settings: read-out: Activity
CAKI-1 = assay: Cytotoxicity against human Caki1 cells assessed as cell growth at 0.001 uM after 48 hrs by sulforhodamine B assay; settings: CAKI-1, 48 h, read-out: Activity
M14 = assay: Growth inhibition of human M14 cells after 48 hrs by sulforhodamine B assay; settings: M14, 48 h; how it was run: as §1
KM12 [14] = assay: Cytotoxicity against human KM12 cells assessed as cell growth at 0.01 uM after 48 hrs by sulforhodamine B assay; settings: KM12, 48 h, read-out: Activity
HOP-92 [15] = assay: Cytotoxicity against human HOP92 cells assessed as cell growth at 1 uM after 48 hrs by sulforhodamine B assay; settings: HOP-92, 48 h, read-out: Activity
MDA-MB-435 = assay: Growth inhibition of human MDA-MB-435 cells after 48 hrs by sulforhodamine B assay; settings: MDA-MB-435, 48 h; for CC50: read-out: LC50 (the source's name); how it was run: as §1
HCC 2998 [16] = assay: Cytotoxicity against human HCC2998 cells assessed as cell growth at 0.001 uM after 48 hrs by sulforhodamine B assay; settings: HCC 2998, 48 h, read-out: Activity
A549 [17] = assay: Cytotoxicity against human A549 cells assessed as cell growth at 0.001 uM after 48 hrs by sulforhodamine B assay; settings: A549, 48 h, read-out: Activity; how it was run: as §2
SK-MEL-5 [18] = assay: Growth inhibition of human SK-MEL-5 cells after 48 hrs by sulforhodamine B assay; settings: SK-MEL-5, 48 h; for CC50: read-out: LC50 (the source's name); how it was run: as §1
HT-29 = assay: Cytotoxicity against human HT-29 cells assessed as cell growth at 10 uM after 48 hrs by sulforhodamine B assay; settings: HT-29, 48 h, read-out: Activity
A498 = assay: Cytotoxicity against human A498 cells assessed as cell growth at 1 uM after 48 hrs by sulforhodamine B assay; settings: A498, 48 h, read-out: Activity; how it was run: as §2
COLO 205 = assay: Cytotoxicity against human COLO205 cells assessed as cell growth at 0.001 uM after 48 hrs by sulforhodamine B assay; settings: COLO 205, 48 h, read-out: Activity; how it was run: as §2

SMILES: COc1cc(C)cc(-c2nn(CC#N)cc2-c2ccc(-c3cccc(C(C)=O)c3)nc2)c1
- growth at 0.01 µM (HCC 2998 [1]): 87%
- GI50 (TK-10): 3.28 µM
- TGI (TK-10): 11.5 µM
- CC50 (TK-10): > 100 µM
- growth at 0.01 µM (A549 [2]): 87%
- GI50 (SW-620 [3]): 1.3 µM
- TGI (SW-620 [3]): 19.3 µM
- CC50 (SW-620 [3]): > 100 µM
- growth at 10 µM (SW-620 [4]): -11%
- growth at 0.01 µM (SNB-19): 102%
- growth at 0.1 µM (HOP-92 [5]): 89%
- growth at 0.1 µM (SW-620 [6]): 56%
- growth at 10 µM (HCT-15): 23.4%
- growth at 10 µM (UACC-257): 3%
- growth at 0.1 µM (EKVX [7]): 89%
- growth at 1 µM [8]: 8%
- growth at 10 µM (EKVX [9]): 51.6%
- growth at 10 µM (HL-60(TB)): 8.33%
- growth at 0.1 µM (KM12 [10]): 75%
- growth at 0.1 µM (MOLT-4): 84%
- growth at 0.001 µM (SK-MEL-5 [11]): 95%
- growth at 0.001 µM (UACC-62 [12]): 94%
- growth at 10 µM (BT-549): 25.4%
- growth at 0.01 µM (UACC-62 [13]): 90%
- growth at 10 µM (NCI-H322M): -10%
- growth at 0.001 µM (CAKI-1): 101%
- GI50 (M14): 1.17 µM
- TGI (M14): 3.3 µM
- growth at 0.01 µM (KM12 [14]): 96%
- growth at 1 µM (HOP-92 [15]): -4%
- CC50 (MDA-MB-435): > 100 µM
- growth at 0.001 µM (HCC 2998 [16]): 87%
- growth at 0.001 µM (A549 [17]): 97%
- GI50 (SK-MEL-5 [18]): 1.54 µM
- TGI (SK-MEL-5 [18]): 6.79 µM
- CC50 (SK-MEL-5 [18]): 39.8 µM
- growth at 10 µM (HT-29): -11%
- growth at 1 µM (A498): -21%
- growth at 0.001 µM (COLO 205): 103%

SMILES: COc1cc(C)cc(-c2nn(CC#N)cc2-c2ccnc(-c3ccc(N(C)C)cc3)c2)c1
- growth at 0.01 µM (HCC 2998 [1]): 107%
- GI50 (TK-10): 0.101 µM
- TGI (TK-10): 78.9 µM
- CC50 (TK-10): > 100 µM
- growth at 0.01 µM (A549 [2]): 97%
- GI50 (SW-620 [3]): 0.332 µM
- TGI (SW-620 [3]): > 100 µM
- CC50 (SW-620 [3]): > 100 µM
- growth at 10 µM (SW-620 [4]): 11%
- growth at 0.01 µM (SNB-19): 97%
- growth at 0.1 µM (HOP-92 [5]): 35%
- growth at 0.1 µM (SW-620 [6]): 14%
- growth at 10 µM (HCT-15): 8.19%
- growth at 10 µM (UACC-257): 13%
- growth at 0.1 µM (EKVX [7]): 43%
- growth at 1 µM [8]: 1%
- growth at 10 µM (EKVX [9]): 41%
- growth at 10 µM (HL-60(TB)): 1.48%
- growth at 0.1 µM (KM12 [10]): 10%
- growth at 0.1 µM (MOLT-4): 39%
- growth at 0.001 µM (SK-MEL-5 [11]): 99%
- growth at 0.001 µM (UACC-62 [12]): 91%
- growth at 10 µM (BT-549): -28.5%
- growth at 0.01 µM (UACC-62 [13]): 86%
- growth at 10 µM (NCI-H322M): 27%
- growth at 0.001 µM (CAKI-1): 102%
- GI50 (M14): 0.258 µM
- TGI (M14): 0.769 µM
- CC50 (M14; read-out: LC50 (the source's name)): > 100 µM
- growth at 0.01 µM (KM12 [14]): 89%
- growth at 1 µM (HOP-92 [15]): 9%
- GI50 (MDA-MB-435): 0.235 µM
- TGI (MDA-MB-435): 0.613 µM
- CC50 (MDA-MB-435): > 100 µM
- growth at 0.001 µM (HCC 2998 [16]): 106%
- growth at 0.001 µM (A549 [17]): 97%
- GI50 (SK-MEL-5 [18]): 0.269 µM
- TGI (SK-MEL-5 [18]): 0.672 µM
- CC50 (SK-MEL-5 [18]): 24 µM
- growth at 10 µM (HT-29): -66%
- growth at 1 µM (A498): -26%
- growth at 0.001 µM (COLO 205): 107%
